In publication PMC5736457 (European journal of medicinal chemistry, 2017):
Like-named read-outs stand apart in the source and are kept apart here.

Key:
[1] = test system: Panc-1, MDA-MB-231, MCF-7 and HCT116 cells; format: cell-based; conditions: 48 h, read-out: IC50s against all the cell lines tested (Panc-1, MDA-MB-231, MCF-7, HCT116)
[2] = test system: cancer cell lines (UACC903, MCF-7 and MDA-MB-231); test: MTT cell viability at 25 μM, values stated jointly for cancer cell lines; format: cell-based; conditions: 48 h, read-out: cell viability of cancer cell lines
UACC903 cells = test: Annexin V and Caspase 3/7 activity assays; format: cell-based, human; conditions: UACC903, 24 h; for cells positive for Annexin V, Caspase 3/7 activity and 7-AAD: concentration not stated at place (25 and 50 μM tested)
Procedure, shortened: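 UACC903 cells exposed to test compound at 25 and 50 μM for 24 h. Floating and adherent cells analysed on a Muse cell analyzer using two kits. The Annexin V/7-AAD kit sorts cells into live, early apoptotic (Annexin V+/7-AAD−), late apoptotic (double positive) and necrotic (7-AAD only) quadrants. The caspase-3/7 kit uses NucView, a DEVD-linked DNA dye released by active caspase 3/7, plus 7-AAD as dead-cell marker.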

UACC903 melanoma cells = test: Live/Dead assay, UACC903 cells; format: cell-based, human
Procedure, shortened: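 2 × 10^5 cells incubated with test compound (25 and 50 μM) for 24 h at 37 °C. Cells then stained with 5 μM ethidium homodimer plus 5 μM calcein-AM for 30 min at 37 °C. Imaged by fluorescence microscopy: green esterase-retained calcein marks live cells, red marks membrane-damaged dead cells. Percentage of dead cells quantified from images.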

[3] = test system: CHL-1 and UACC 903 melanoma cells; test: MTT cell viability assay, values stated jointly for CHL-1 and UACC 903; format: cell-based; conditions: Homo sapiens, read-out: IC50, CHL-1 and UACC 903 stated jointly in text
Procedure, shortened: (§1)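 Cells kept in DMEM with 10% FBS and penicillin/streptomycin at 37 °C. Seeded at 3,000 cells/well and treated in triplicate with a test compound series (0.5–25 μM for 48 h; 72 h exposure also run for CHL-1/UACC 903). MTT (5 mg/mL stock in PBS) added for 3 h at 37 °C, formazan dissolved in DMSO, absorbance read at 570 nm with 630 nm background subtracted. IC50 from non-linear curve fits.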

[4] = test system: MCF10A, the human breast epithelial cell line; test: MTT cell viability assay, normal MCF10A cells; format: cell-based; conditions: 25 μM, 48 h
[5] = test system: PARP, Bcl-2, Bcl-xL, Survivin in CHL-1 and UACC903 melanoma cells; test: Western blot of survival and apoptosis proteins; format: cell-based, human; conditions: CHL-1 and UACC903, 24 h
Procedure, shortened: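 CHL-1 and UACC903 cells (2 × 10^6) treated with test compound at set concentrations for 24 h. Whole-cell lysates resolved by SDS-PAGE and transferred to PVDF. Blots probed for PARP, […], survivin and Bcl-xL, with β-actin as loading control, and detected by enhanced chemiluminescence.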

[6] = test system: 1205Lu and A375M cell lines; test: MTT cell viability assay, values stated jointly for 1205Lu and A375M; format: cell-based; conditions: Homo sapiens, 48 h, read-out: IC50, 1205Lu and A375M stated jointly in text
Procedure, shortened: as §1

[7] = test system: UACC 903 (BRAF-mutant) melanoma cells; test: MTT cell viability assay, UACC 903 melanoma cells; format: cell-based; conditions: Homo sapiens, UACC-903, 72 h, read-out: Melanoma cells IC50 (μM) UACC 903
[8] = test system: CHL-1 (BRAF wild-type) melanoma cells; test: MTT cell viability assay, CHL-1 melanoma cells; format: cell-based; conditions: Homo sapiens, CHL-1, 72 h, read-out: Melanoma cells IC50 (μM) CHL-1

O=C1NC(=S)NC(=O)C1=C/C=C/c1cccc2ccccc12 [Compound 2d, 5-(3-Naphthalen-1-yl-allylidene)-2-thioxo-dihydro-pyrimidine-4,6-dione]
IC50 [1]: 3.6 to 7.9 µM

O=C1NC(=S)NC(=O)C1=C/C=C/c1cccs1 [Compound 2b, 5-(3-Thiophen-2-yl-allylidene)-2-thioxo-dihydro-pyrimidine-4,6-dione]
viability at 25 µM [2]: 20 to 30% | necrotic death (cells only positive for 7-AAD) (UACC903 cells): not detected | cells positive for Annexin V, Caspase 3/7 activity and 7-AAD (UACC903 cells): More than 70% | cell death in Live/Dead assay, human melanoma cells (UACC903 melanoma cells; 25 μM concentration, cell line not specified at place): 65–70% | IC50 ([3]; 48 h): 6.5 to 8.1 µM | IC50 ([3]; 72 h): 3.8 to 4 µM | potency towards melanoma cells (UACC903) as compared to normal MCF10A cells [4]: three-fold more potent | PARP cleavage (Western blot) [5]: induced PARP cleavage | levels of anti-apoptotic proteins Bcl-2, Bcl-xL and Survivin (Western blot) [5]: reduced the levels of anti-apoptotic proteins Bcl-2, Bcl-xL and Survivin in a dose-dependent manner | IC50 [6]: 10.6 to 14.8 µM

CCCS(=O)(=O)Nc1ccc(F)c(C(=O)c2c[nH]c3ncc(-c4ccc(Cl)cc4)cc23)c1F [PLX-4032, vemurafenib]
IC50 [7]: 3.6 ± 1.1 µM | IC50 [8]: 13.7 ± 1.7 µM

O=C1NC(=S)N(c2ccccc2)C(=O)/C1=C/C=C/c1cccs1 [Compound 8b, 1-Phenyl-5-(3-thiophen-2-yl-allylidene)-2-thioxo-dihydro-pyrimidine-4,6-dione]
viability at 25 µM [2]: 20 to 30% | necrotic death (cells only positive for 7-AAD) (UACC903 cells): not detected | cells positive for Annexin V, Caspase 3/7 activity and 7-AAD (UACC903 cells): More than 70% | cell death in Live/Dead assay, UACC903 (UACC903 melanoma cells; 25 μM, 24 h): 25% | IC50 ([3]; 48 h): 6.5 to 8.1 µM | IC50 ([3]; 72 h): 3.8 to 4 µM | potency towards melanoma cells (UACC903) as compared to normal MCF10A cells [4]: three-fold more potent | PARP cleavage (Western blot) [5]: induced PARP cleavage | levels of anti-apoptotic proteins Bcl-2, Bcl-xL and Survivin (Western blot) [5]: reduced the levels of anti-apoptotic proteins Bcl-2, Bcl-xL and Survivin in a dose-dependent manner | IC50 [6]: 10.6 to 14.8 µM
